In ChEMBL document CHEMBL1255334:
The source made the active and inactive calls. The calls are words filed in the database; no cut-off is given here.

What was measured:
Format in all cases: functional, organism-based
[1] = system: Mycobacterium tuberculosis; experiment: (§1) Antibacterial activity against Mycobacterium tuberculosis containing wild type PZase assessed as at 100 mg/liter
Method in brief: (§2)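 Clinical M. tuberculosis isolates first grown on Löwenstein-Jensen medium 3 to 4 weeks at 37°C. Radiometric BACTEC 460 test in acidified PZA test medium. Inoculum: ~McFarland 1 suspension grown in 12B medium until growth index (GI) >300. Paired vials per strain: drug-free control and PZA 100 mg/liter. Read when control GI reached 200. Resistant if PZA-vial GI >11% of control GI, susceptible if <9%.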

[2] = system: Mycobacterium tuberculosis; experiment: Antibacterial activity against Mycobacterium tuberculosis containing pncA gene with C deletion at nt 99 assessed as at 100 mg/liter; method in brief: as §2
[3] = system: Mycobacterium tuberculosis; experiment: as §1; method in brief: as §2; remark: listed apart in the source

Q: `NC(=O)c1cnccn1` was tested. Which Activity [1] did it give?
A: Active

Q: What about the Activity [2] of the same molecule?
A: inactive

Q: And the Activity [3]?
A: inactive
